Structures are written as SMILES. The list shows a part of the results. Records with an inconclusive call do not appear. The source made the active and inactive calls.

Sequence of Solute carrier family 12 member 5 (Homo sapiens) (Q9H2X9 whole entry, looked up): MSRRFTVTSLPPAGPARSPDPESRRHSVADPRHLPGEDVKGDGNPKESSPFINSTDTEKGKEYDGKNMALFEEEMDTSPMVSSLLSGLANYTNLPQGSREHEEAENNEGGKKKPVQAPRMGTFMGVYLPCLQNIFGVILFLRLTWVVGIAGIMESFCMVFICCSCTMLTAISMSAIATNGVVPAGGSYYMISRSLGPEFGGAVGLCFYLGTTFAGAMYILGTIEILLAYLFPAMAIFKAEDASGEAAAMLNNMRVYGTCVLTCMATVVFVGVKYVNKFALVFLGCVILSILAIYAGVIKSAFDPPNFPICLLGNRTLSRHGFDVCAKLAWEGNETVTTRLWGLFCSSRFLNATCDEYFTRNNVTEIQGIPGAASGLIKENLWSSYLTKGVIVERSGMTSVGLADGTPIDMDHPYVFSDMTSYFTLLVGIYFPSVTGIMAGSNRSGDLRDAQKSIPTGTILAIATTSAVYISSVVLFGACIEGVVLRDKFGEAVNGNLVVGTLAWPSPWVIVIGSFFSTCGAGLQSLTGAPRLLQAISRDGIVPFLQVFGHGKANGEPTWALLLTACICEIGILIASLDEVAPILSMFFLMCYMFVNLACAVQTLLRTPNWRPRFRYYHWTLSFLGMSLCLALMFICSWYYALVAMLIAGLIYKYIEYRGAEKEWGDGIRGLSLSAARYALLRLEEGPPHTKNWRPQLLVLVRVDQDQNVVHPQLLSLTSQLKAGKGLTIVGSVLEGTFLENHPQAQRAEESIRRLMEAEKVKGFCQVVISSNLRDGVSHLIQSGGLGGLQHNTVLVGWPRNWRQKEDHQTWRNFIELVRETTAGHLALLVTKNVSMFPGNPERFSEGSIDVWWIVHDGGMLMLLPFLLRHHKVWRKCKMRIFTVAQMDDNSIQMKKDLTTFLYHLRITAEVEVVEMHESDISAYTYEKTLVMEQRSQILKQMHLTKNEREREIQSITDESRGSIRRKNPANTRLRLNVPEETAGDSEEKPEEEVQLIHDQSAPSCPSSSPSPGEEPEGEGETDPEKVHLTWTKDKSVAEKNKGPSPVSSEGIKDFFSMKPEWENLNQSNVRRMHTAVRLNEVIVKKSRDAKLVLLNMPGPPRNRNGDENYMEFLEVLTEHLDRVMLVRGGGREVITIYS

One assay deals with Solute carrier family 12 member 5 (Homo sapiens) (UniProt Q9H2X9). The assay is described as follows: KCC2 modulators in sodium-free buffer, confirmation, cell-based, HEK293 KCC2, thallium flux, secondary assay (AID 1713). The note with it: FluoZin2 fluorescence, at 10 µM, active compounds read high. In outline:
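System: HEK/KCC2 cells | Compound: 10 µM single dose, 0.1% DMSO | Repeats: Two replicates | Benchmarks: Bumetanide 2 mM positive, DMSO negative | Times: Dye loading 48 min | Signal: FluoZin2 fluorescence, 480/540 nm, 1 Hz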
Take `S=c1nccc(-c2cc(Cl)sc2Cl)[nH]1`: the normalised thallium flux (F/F0 slope) was 0.00959 (inactive).
Still for that read-out and setting: the result for `Cc1cccc(NC(=S)NC(=O)c2ccc(Br)o2)c1` reads 0.0193 (active); that for `COc1ccc(-n2c(=S)[nH]c3sc4c(c3c2=O)CCc2ccccc2-4)cc1`, 0.0163 (active).
In the case of `Oc1c(C=Nc2cccc3nsnc23)ccc2ccccc12`, the normalised thallium flux (F/F0 slope) was 0.00934 (inactive).
Same read-out and setting: for `COc1ccc(C(=O)NC(=S)NNC(=O)c2c(-c3ccccc3)noc2C)cc1` the value was 0.00558 (inactive); for `COc1ccc(NC(=O)N2CCC(Cc3ccccc3)CC2)cc1`, 0.00655 (inactive); for `O=C(CSC1=NCCS1)Nc1nc(-c2ccccc2)cs1`, 0.0102 (inactive).
On to `Cc1ccc(/C=N/NC(=S)Nc2cccc(S(=O)(=O)N(C)C)c2)o1`, for which the normalised thallium flux (F/F0 slope) is 0.00805 (inactive).
The same measure, in the same setting: the result for `CS(=O)(=O)c1sc(C(=O)NC(=S)Nc2ccc(OC(F)(F)F)cc2)c2c1C=CCC2` reads 0.00979 (inactive); that for `O=C(CCC(=O)OCc1cccc(C(=O)Oc2ccccc2)c1)Nc1cccc2ccccc12`, 0.00618 (inactive).
Same read-out and setting: for `Cc1cc(C)nc(SC(C)C(=O)N/N=C/c2cccs2)n1` (stereo not drawn) the value was 0.00759 (inactive); for `O=S(=O)(c1ccc(F)cc1)N1CCN(C(=S)NCc2ccco2)CC1`, 0.0076 (inactive); for `C=CCNC(=S)N/N=C/c1ccc(C)s1`, 0.0134 (active).
On the same count and under the same terms, the result for `Brc1ccc(C2=CC(c3ccco3)n3ncnc3N2)cc1` (stereo not drawn) reads 0.00373 (active); that for `S=C(NN=C1CCN(Cc2ccccc2)CC1)NC1CCCCC1`, 0.0184 (inactive); that for `c1cncc(-c2nnc3n2C2(CCCCC2)Cc2ccccc2-3)c1`, 0.0161 (inactive).
With `COc1ccc(NC(=O)COC(=O)c2ccc(NS(=O)(=O)/C=C/c3ccccc3)cc2)cc1`, the normalised thallium flux (F/F0 slope) is 0.00992 (inactive).
The same measure, in the same setting: for `N=c1oc2ccccc2cc1C(=O)N/N=C/c1ccccc1` the value was 0.00592 (active); for `CCc1ccc2nc3sc(C(=O)Nc4nnc(CC)s4)c(N)c3cc2c1`, 0.00632 (inactive); for `Cc1ccc(OCc2n[nH]c(=S)n2-c2ccc(C)cc2)cc1`, 0.0109 (inactive).
In the case of `O=C(NNc1ccccc1Cl)C(O)(c1cccc(C(F)(F)F)c1)c1cccc(C(F)(F)F)c1`, the normalised thallium flux (F/F0 slope) was 0.0066 (inactive).
The same measure, in the same setting: the result for `CCOc1ccc(NC(=O)CN(C)CC(=O)Nc2cccc(Cl)c2C)cc1OCC` reads 0.00801 (inactive).
On the same count and under the same terms, the result for `C=CCNC(=S)NNC(=O)COc1c(Cl)cc(Cl)cc1Cl` reads 0.0146 (active); that for `Cc1nc(SCC(=O)N2CCc3ccccc3C2)c2c(C)c(C)sc2n1`, 0.0151 (inactive); that for `COc1ccc(CNC(=O)CCn2cccc2)cc1`, 0.0171 (inactive).
In the case of `Cc1ccccc1N/N=C/c1ccc(N2CCOCC2)cc1`, the normalised thallium flux (F/F0 slope) was 0.0119 (active).
On the same count and under the same terms, the result for `NC(=O)NC(=O)CSc1nc2cc([N+](=O)[O-])ccc2n1-c1cccc(C(F)(F)F)c1` reads 0.00549 (inactive); that for `Cc1ccc(/C=N/NC(=S)NC2CCCCC2)o1`, 0.0109 (inactive); that for `CCOC(=O)CSc1nnc(CNC(=O)c2cccs2)n1-c1ccccc1`, 0.00872 (inactive).
Same read-out and setting: the result for `COc1ccc(C(=O)NN(C)c2nc(-c3ccccc3)cc(C)c2S(C)(=O)=O)cc1` reads 0.0121 (active); that for `Cc1c(NC(=O)CSc2cccc3cccnc23)c(=O)n(-c2ccccc2)n1C`, 0.0141 (active); that for `Cc1ccc(N2C(=O)C(Cc3ccccc3)NC2=S)cc1` (stereo not drawn), 0.00991 (inactive).
Regarding `CC(C)C1Nc2c(C(=O)O)cccc2C(Nc2ccccc2C(=O)O)C1(C)C` (stereo not drawn), the normalised thallium flux (F/F0 slope) is 0.00578 (inactive).
Still for that read-out and setting: the result for `O=C(Nc1nnc(C2COc3ccccc3O2)o1)c1ccc(F)cc1` (stereo not drawn) reads 0.0197 (active).
The same measure, in the same setting: for `Cc1ccccc1-c1n[nH]c(=S)n1/N=C/c1ccc(-c2ccccc2Br)o1` the value was 0.0093 (inactive); for `Cc1cccc(NS(=O)(=O)c2ccc(C)c(C(N)=O)c2)c1`, 0.00589 (inactive); for `C=CCn1c(=S)[nH]c2scc(-c3ccco3)c2c1=O`, 0.0122 (active).
On to `COc1ccc2[nH]c(=S)cc(C)c2c1`, for which the normalised thallium flux (F/F0 slope) is 0.00897 (inactive).
Same read-out and setting: for `Cc1nnc(SC(C(=O)Nc2cc(Cl)cc(Cl)c2)c2ccccc2)[nH]c1=O` (stereo not drawn) the value was 0.00885 (inactive).

Test system in a further assay: not listed separately
The assay is described as follows: PubChem AID 1714.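 Further: raw slope of fluorescence over initial fluorescence between 10 and 20 s after thallium.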 To be noted: HEK293-KCC2 + bumetanide/ouabain, thallium flux FluoZin2; at 10 µM; active compounds read high. In outline: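 Test system: KCC2-expressing HEK cells; Reagent: thallium stimulus; Dosing: single compound dose, 10 µM final, 0.1% DMSO; Schedule: overnight culture 37 °C, dye loading 48 min; Detection: FluoZin2 thallium-flux fluorescence; Read-out basis: baseline-normalized fluorescence (F/F0) slope, 10–20 s post thallium.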
With `S=c1nccc(-c2cc(Cl)sc2Cl)[nH]1`, the normalized thallium flux was 0.0101 (active).
Same read-out and setting: the result for `Cc1cccc(NC(=S)NC(=O)c2ccc(Br)o2)c1` reads 0.142 (active).
Consider `COc1ccc(-n2c(=S)[nH]c3sc4c(c3c2=O)CCc2ccccc2-4)cc1`, for which the normalized thallium flux is 0.0262 (active).
Same read-out and setting: for `Oc1c(C=Nc2cccc3nsnc23)ccc2ccccc12` the value was 0.00749 (inactive).
The same measure, in the same setting: for `COc1ccc(C(=O)NC(=S)NNC(=O)c2c(-c3ccccc3)noc2C)cc1` the value was 0.0445 (active); for `COc1ccc(NC(=O)N2CCC(Cc3ccccc3)CC2)cc1`, 0.00529 (inactive).
Turning to `O=C(CSC1=NCCS1)Nc1nc(-c2ccccc2)cs1`, the normalized thallium flux was 0.00549 (inactive).
`Cc1ccc(/C=N/NC(=S)Nc2cccc(S(=O)(=O)N(C)C)c2)o1`: the normalized thallium flux is 0.0101 (active).
On the same count and under the same terms, the result for `CS(=O)(=O)c1sc(C(=O)NC(=S)Nc2ccc(OC(F)(F)F)cc2)c2c1C=CCC2` reads 0.0362 (active); that for `O=C(CCC(=O)OCc1cccc(C(=O)Oc2ccccc2)c1)Nc1cccc2ccccc12`, 0.00434 (inactive).
Still for that read-out and setting: for `Cc1cc(C)nc(SC(C)C(=O)N/N=C/c2cccs2)n1` (stereo not drawn) the value was 0.00586 (inactive); for `O=S(=O)(c1ccc(F)cc1)N1CCN(C(=S)NCc2ccco2)CC1`, 0.0054 (inactive); for `C=CCNC(=S)N/N=C/c1ccc(C)s1`, 0.0311 (active).
As to `Brc1ccc(C2=CC(c3ccco3)n3ncnc3N2)cc1` (stereo not drawn), the normalized thallium flux is 0.00178 (active).
Same read-out and setting: the result for `S=C(NN=C1CCN(Cc2ccccc2)CC1)NC1CCCCC1` reads 0.00465 (inactive).
As for `c1cncc(-c2nnc3n2C2(CCCCC2)Cc2ccccc2-3)c1`, the normalized thallium flux is 0.00468 (inactive).
The same measure, in the same setting: for `COc1ccc(NC(=O)COC(=O)c2ccc(NS(=O)(=O)/C=C/c3ccccc3)cc2)cc1` the value was 0.00679 (inactive); for `N=c1oc2ccccc2cc1C(=O)N/N=C/c1ccccc1`, 0.00648 (inactive); for `CCc1ccc2nc3sc(C(=O)Nc4nnc(CC)s4)c(N)c3cc2c1`, 0.000813 (active).
On the same count and under the same terms, the result for `Cc1ccc(OCc2n[nH]c(=S)n2-c2ccc(C)cc2)cc1` reads 0.094 (active).
On the same count and under the same terms, the result for `O=C(NNc1ccccc1Cl)C(O)(c1cccc(C(F)(F)F)c1)c1cccc(C(F)(F)F)c1` reads 0.018 (active); that for `CCOc1ccc(NC(=O)CN(C)CC(=O)Nc2cccc(Cl)c2C)cc1OCC`, 0.00595 (inactive); that for `C=CCNC(=S)NNC(=O)COc1c(Cl)cc(Cl)cc1Cl`, 0.0275 (active).
As for `Cc1nc(SCC(=O)N2CCc3ccccc3C2)c2c(C)c(C)sc2n1`, the normalized thallium flux is 0.00522 (inactive).
`COc1ccc(CNC(=O)CCn2cccc2)cc1`: the normalized thallium flux is 0.00443 (inactive).
Same read-out and setting: for `Cc1ccccc1N/N=C/c1ccc(N2CCOCC2)cc1` the value was 0.00874 (active); for `NC(=O)NC(=O)CSc1nc2cc([N+](=O)[O-])ccc2n1-c1cccc(C(F)(F)F)c1`, 0.0122 (active); for `Cc1ccc(/C=N/NC(=S)NC2CCCCC2)o1`, 0.0268 (active).
The same measure, in the same setting: for `CCOC(=O)CSc1nnc(CNC(=O)c2cccs2)n1-c1ccccc1` the value was 0.00583 (inactive); for `COc1ccc(C(=O)NN(C)c2nc(-c3ccccc3)cc(C)c2S(C)(=O)=O)cc1`, 0.0071 (inactive).
For the compound `Cc1c(NC(=O)CSc2cccc3cccnc23)c(=O)n(-c2ccccc2)n1C`, the normalized thallium flux was 0.0374 (active).
The same measure, in the same setting: the result for `Cc1ccc(N2C(=O)C(Cc3ccccc3)NC2=S)cc1` (stereo not drawn) reads 0.0247 (active); that for `CC(C)C1Nc2c(C(=O)O)cccc2C(Nc2ccccc2C(=O)O)C1(C)C` (stereo not drawn), 0.00489 (inactive); that for `O=C(Nc1nnc(C2COc3ccccc3O2)o1)c1ccc(F)cc1` (stereo not drawn), 0.06 (active).
The same measure, in the same setting: the result for `Cc1ccccc1-c1n[nH]c(=S)n1/N=C/c1ccc(-c2ccccc2Br)o1` reads 0.016 (active).
On to `Cc1cccc(NS(=O)(=O)c2ccc(C)c(C(N)=O)c2)c1`, for which the normalized thallium flux was 0.00471 (inactive).
The same measure, in the same setting: for `C=CCn1c(=S)[nH]c2scc(-c3ccco3)c2c1=O` the value was 0.0771 (active); for `COc1ccc2[nH]c(=S)cc(C)c2c1`, 0.0111 (active); for `Cc1nnc(SC(C(=O)Nc2cc(Cl)cc(Cl)c2)c2ccccc2)[nH]c1=O` (stereo not drawn), 0.00559 (inactive).

For the origin of these results see PubChem BioAssay.
